These results are taken from ChEMBL document CHEMBL1150363, “Synthesis, ligand-receptor modeling studies and pharmacological evaluation of novel 4-modified-2-aryl-1,2,4-triazolo[4,3-a]quinoxalin-1-one derivatives as potent and selective human A3 adenosine receptor antagonists” (Bioorg Med Chem, 2008).

A word on the Ki: it is a measure of affinity in units of concentration, obtained from inhibition or displacement. A higher Ki goes with weaker binding.

One test addresses T1, Adenosine receptor A3 (Homo sapiens, UniProt P0DMS8).
T1 sequence (P0DMS8 whole entry): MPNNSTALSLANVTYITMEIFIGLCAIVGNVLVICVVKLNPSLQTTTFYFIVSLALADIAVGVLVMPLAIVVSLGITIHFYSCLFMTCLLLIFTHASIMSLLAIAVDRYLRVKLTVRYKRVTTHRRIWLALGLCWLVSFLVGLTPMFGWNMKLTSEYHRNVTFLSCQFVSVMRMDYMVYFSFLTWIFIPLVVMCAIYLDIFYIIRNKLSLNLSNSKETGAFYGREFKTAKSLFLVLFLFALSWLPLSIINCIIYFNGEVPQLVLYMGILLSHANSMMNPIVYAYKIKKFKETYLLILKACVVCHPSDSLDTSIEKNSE
Kind of test: Displacement of [125I]AB-MECA from human cloned adenosine A3 receptor expressed in CHO cells. The format is cell-based. In short, it runs like this: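 CHO cells stably expressing hA3. IC50 by non-linear regression over five displacer concentrations in triplicate, converted to Ki by Cheng-Prusoff. Ki values are means of four assays.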

For the next test, the species on record is Bos taurus. The experiment in a line: Displacement of [3H]CGS21680 from adenosine A2A receptor in bovine brain membrane at 10 uM. Format: cell membranes. The gist of the method: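 Bovine striatal membranes, [3H]CGS 21680 (Kd 14 nM). Five displacer concentrations in triplicate, non-linear regression IC50, Cheng-Prusoff Ki, four assays. Single-point data are % inhibition at 10 µM.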
A general note: Displacement assays read how much labelled ligand stays bound in the presence of the test substance.

The target in test [1] is T2, Adenosine receptor A1 (Bos taurus) (UniProt P28190).
T2 sequence (whole entry): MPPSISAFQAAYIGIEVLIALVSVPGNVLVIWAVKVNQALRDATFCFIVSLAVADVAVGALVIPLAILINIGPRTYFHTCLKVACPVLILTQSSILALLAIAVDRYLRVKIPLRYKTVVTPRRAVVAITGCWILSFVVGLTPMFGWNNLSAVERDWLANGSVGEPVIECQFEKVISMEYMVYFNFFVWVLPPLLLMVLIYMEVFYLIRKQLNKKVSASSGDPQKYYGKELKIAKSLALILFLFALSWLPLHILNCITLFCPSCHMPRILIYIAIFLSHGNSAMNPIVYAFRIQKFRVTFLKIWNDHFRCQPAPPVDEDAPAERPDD
Kind of test: Displacement of [125I]DPCPX from adenosine A1 receptor in bovine brain membrane at 10 uM. Format: cell membranes. Conditions: in the assay text read “[3H]DPCPX” for “[125I]DPCPX”. The gist of the method: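 Bovine cerebral cortical membranes, [3H]DPCPX (Kd 0.3 nM). IC50 from five displacer concentrations in triplicate, Ki by Cheng-Prusoff, means of four assays. Single-point data are % inhibition of specific binding at 10 µM.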

For test [2], the target named is T3, Adenosine receptor A3 (Homo sapiens) (UniProt P0DMS8).
T3 sequence (whole entry): T1 sequence (P0DMS8 whole entry)
The experiment in a line: Displacement of [125I]AB-MECA from human cloned adenosine A3 receptor expressed in CHO cells at 1 uM. Format: cell-based. The gist of the method:
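CHO cells stably expressing hA3. Displacement of [125I]AB-MECA (Kd 1.4 nM). IC50 by non-linear regression over five displacer concentrations in triplicate, converted to Ki by Cheng-Prusoff. Ki values are means of four assays. Single-point data are % inhibition of specific binding at 1 µM.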

A short description of test [3]: Displacement of [3H]CGS21680 from adenosine A2A receptor in bovine brain membrane. Format: cell membranes, Bos taurus.
For test [4], the target named is T4, Adenosine receptor A1 (Bos taurus, UniProt P28190).
T4 sequence (P28190 whole entry): T2 sequence (whole entry)
Kind of test: Displacement of [3H]DPCPX from adenosine A1 receptor in bovine brain membrane.

Test [5] has as its target T5, Adenosine receptor A2a (Homo sapiens, UniProt P29274). The experiment in a line: Displacement of [3H]NECA from human cloned adenosine A2A receptor expressed in CHO cells.
Test [6] concerns the target T6, Adenosine receptor A1 (Homo sapiens, UniProt P30542).
T6 sequence (P30542 whole entry): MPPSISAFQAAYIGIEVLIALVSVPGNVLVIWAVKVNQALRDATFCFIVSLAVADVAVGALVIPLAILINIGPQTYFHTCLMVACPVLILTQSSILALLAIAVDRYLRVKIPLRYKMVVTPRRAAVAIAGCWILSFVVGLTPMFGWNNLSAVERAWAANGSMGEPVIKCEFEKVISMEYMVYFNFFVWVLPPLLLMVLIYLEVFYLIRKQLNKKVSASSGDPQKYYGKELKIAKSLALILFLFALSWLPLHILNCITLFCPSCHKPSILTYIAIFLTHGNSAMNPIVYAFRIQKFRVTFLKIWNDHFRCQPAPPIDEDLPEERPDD
Kind of test: Displacement of [3H]DPCPX from human cloned adenosine A1 receptor expressed in CHO cells.

The target in test [7] is T5, Adenosine receptor A2a. Kind of test: Displacement of [125I]NECA from human adenosine A2A receptor expressed in CHO cells at 10uM. Conditions: in the assay text read “[3H]NECA” for “[125I]NECA”. The format is cell-based. In short, it runs like this:
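hA2A stably expressed in CHO cells. Radioligand [3H]NECA (Kd 30 nM). Percentage inhibition of specific binding measured at 10 µM.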

Test [8] addresses T7, Adenosine receptor A1 (Homo sapiens) (UniProt P30542).
T7 sequence (whole entry): T6 sequence (P30542 whole entry)
The experiment in a line: Displacement of [3H]DPCPX from human cloned adenosine A1 receptor expressed in CHO cells at 10 uM.

T5 sequence (P29274 whole entry): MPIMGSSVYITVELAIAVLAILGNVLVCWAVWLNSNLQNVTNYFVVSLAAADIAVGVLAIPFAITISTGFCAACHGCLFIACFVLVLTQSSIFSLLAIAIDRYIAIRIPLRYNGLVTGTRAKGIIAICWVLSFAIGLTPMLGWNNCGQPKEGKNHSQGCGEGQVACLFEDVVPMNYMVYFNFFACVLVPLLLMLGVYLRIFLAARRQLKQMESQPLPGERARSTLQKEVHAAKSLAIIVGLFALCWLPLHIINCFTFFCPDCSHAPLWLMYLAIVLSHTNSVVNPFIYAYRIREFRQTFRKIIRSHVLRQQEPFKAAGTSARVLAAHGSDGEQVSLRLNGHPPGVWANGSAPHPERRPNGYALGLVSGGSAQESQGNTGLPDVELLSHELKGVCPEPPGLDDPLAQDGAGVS

Take `COc1ccc(-n2nc3c(N(S(C)(=O)=O)S(C)(=O)=O)nc4ccccc4n3c2=O)cc1`: on Adenosine receptor A3, the affinity corresponds to a Ki of 387 nM. The Activity worked out at 17% in the test listed under Bos taurus and 6.2% in test [1].
In the case of `O=C(Nc1nc2c([N+](=O)[O-])cccc2n2c(=O)n(-c3ccccc3)nc12)c1ccncc1`, the Activity came to 0% in test [2], 22% in the test listed under Bos taurus and 37.5% in [1].
Compound `CCCn1c(=O)c2[nH]c(C3CCCC3)nc2n(CCC)c1=O` [1,3-DIPROPYL-8-CYCLOPENTYLXANTHINE [DPCPX]] registered a Ki in test [3] of 337 nM.
Consider `O=C(NC(=O)c1ccccc1)Nc1nc2ccccc2n2c(=O)n(-c3ccccc3)nc12`, for which the inhibitory constant (Ki) stood at 1300 nM at Adenosine receptor A3, 101 nM at Adenosine receptor A1 [4] and 379 nM in [3].
Turning to `O=C(Nc1nc2ccccc2n2c(=O)n(-c3ccccc3)nc12)c1cccc(I)c1`, the Activity came out at 36% in test [2] and 35% in the test filed under Bos taurus. For the same compound, the affinity at Adenosine receptor A1 [4] corresponds to a Ki of 473 nM.
Regarding `O=C(NCc1ccccc1)Nc1nc2ccccc2n2c(=O)n(-c3ccccc3)nc12`, the Ki at Adenosine receptor A3 came to 83.5 nM; on Adenosine receptor A1 [4] it was 4.1 nM; on Adenosine receptor A2a [5], 158 nM; in test [3], 173 nM; at Adenosine receptor A1 [6], 12.3 nM.
Regarding `O=C(Nc1nc2ccccc2n2c(=O)n(-c3ccccc3)nc12)c1ccccc1`, the Activity in the test filed under Bos taurus is 53%.
For the compound `COc1ccc(-n2nc3c(NS(=O)(=O)c4ccccc4)nc4ccccc4n3c2=O)cc1`, the values for the Ki at Adenosine receptor A3, on Adenosine receptor A1 [4] and on Adenosine receptor A1 [6] were 2.2 nM, 4700 nM and 2700 nM, respectively. The Activity at Adenosine receptor A2a [7] came out at 23%; in the test filed under Bos taurus it was 16%.
Consider `O=C(NCc1ccccc1)Nc1nc2c([N+](=O)[O-])cccc2n2c(=O)n(-c3ccccc3)nc12`, for which the values for the Ki at Adenosine receptor A3 and on Adenosine receptor A1 [4] were 63 nM and 4.6 nM, respectively. Besides, the Activity in test [8] was determined as 4%; on Adenosine receptor A2a [7], 20%; in the test filed under Bos taurus, 46.5%.
For `O=C(Nc1cccc(I)c1)Nc1nc2ccccc2n2c(=O)n(-c3ccccc3)nc12`, the Ki at Adenosine receptor A3 was determined as 953 nM; at Adenosine receptor A1 [4] it was 359 nM; in test [3], 1800 nM.
In the case of `CS(=O)(=O)Nc1nc2ccccc2n2c(=O)n(-c3ccccc3)nc12`, the Ki stood at 1430 nM on Adenosine receptor A3 and 164 nM at Adenosine receptor A1 [4]. Besides, the Activity in the test filed under Bos taurus amounted to 32%.
As to `COc1ccc(-n2nc3c(NC(=O)NCc4ccccc4)nc4ccccc4n3c2=O)cc1`, the Ki on Adenosine receptor A3 came out at 65 nM; on Adenosine receptor A1 [4], 20.8 nM; at Adenosine receptor A1 [6], 4220 nM. Further, the Activity at Adenosine receptor A2a [7] turned out to be 23%; in the test listed under Bos taurus it was 12%.
With `O=C(Nc1nc2ccccc2n2c(=O)n(-c3ccccc3)nc12)c1ccncc1`, the Ki amounted to 6.1 nM on Adenosine receptor A3; 57 nM on Adenosine receptor A1 [4]; 188 nM on Adenosine receptor A2a [5]; 812 nM in [3]; 2380 nM at Adenosine receptor A1 [6].
On to `O=c1n(-c2ccccc2)nc2c(OCc3ccccc3)nc3ccccc3n12`, for which the inhibition constant Ki worked out at 21 nM on Adenosine receptor A3 and 55 nM on Adenosine receptor A1 [4]. Also, the Activity in [8] came to 46%; on Adenosine receptor A2a [7], 10%; in the test filed under Bos taurus it was 19%.
On to `O=c1n(-c2ccccc2)nc2c(NS(=O)(=O)c3ccccc3)nc3c([N+](=O)[O-])cccc3n12`, for which the Ki on Adenosine receptor A3 stood at 100 nM; at Adenosine receptor A1 [4] it was 210 nM. Also, the Activity in the test listed under Bos taurus amounted to 25%.
In the case of `O=c1n(-c2ccccc2)nc2c(NS(=O)(=O)c3ccccc3)nc3ccccc3n12`, the Ki on Adenosine receptor A3 was determined as 32.2 nM; on Adenosine receptor A1 [4], 157 nM. For the same compound, the results for the Activity (in test [8]; on Adenosine receptor A2a [7]; in the test filed under Bos taurus) were 0%, 27% and 35%, respectively.
Take `COc1ccc(-n2nc3c(OCc4ccccc4)nc4ccccc4n3c2=O)cc1`: the affinity on Adenosine receptor A3, expressed as Ki, was 6.4 nM. The Activity was 54% in test [8], 4% on Adenosine receptor A2a [7], 41% in the test filed under Bos taurus and 53% in [1].
As to `COC(=O)c1ccc(C(=O)Nc2nc3ccccc3n3c(=O)n(-c4ccccc4)nc23)cc1`, the Activity in test [2] was 41%; in the test filed under Bos taurus, 36%. This compound also displayed an inhibition constant Ki on Adenosine receptor A1 [4] of 106 nM.
Turning to `COc1ccc(-n2nc3c(NC(=O)c4ccncc4)nc4ccccc4n3c2=O)cc1`, the Ki on Adenosine receptor A3 came out at 68 nM; at Adenosine receptor A1 [4] it was 236 nM; at Adenosine receptor A2a [5], 397 nM; on Adenosine receptor A1 [6] it was 779 nM. The same compound yielded an Activity in the test filed under Bos taurus of 44%.
`COC(=O)c1ccc(C(=O)Nc2nc3ccccc3n3c(=O)n(-c4ccc(OC)cc4)nc23)cc1`: affinity at Adenosine receptor A3 was put at a Ki of 1370 nM. Also, the Activity in the test listed under Bos taurus worked out at 41%; in [1] it was 30.5%.
`COc1ccc(-n2nc3c(NS(C)(=O)=O)nc4ccccc4n3c2=O)cc1`: at Adenosine receptor A3, the affinity corresponds to a Ki of 493 nM. Also, the Activity was 0% in the test listed under Bos taurus and 6% in test [1].
As to `CS(=O)(=O)Nc1nc2c([N+](=O)[O-])cccc2n2c(=O)n(-c3ccccc3)nc12`, the results for the Activity (in test [2]; in the test filed under Bos taurus) were 37% and 25%, respectively. The affinity on Adenosine receptor A1 [4], expressed as Ki, was 2840 nM.
